Assay results published in ChEMBL document CHEMBL1156163, “(18)F Labeled benzimidazole derivatives as potential radiotracer for positron emission tomography (PET) tumor imaging” (Bioorg Med Chem, 2010).

Assays:
Stomach [1] = test: Biodistribution in mouse S180 cells xenografted Kunming mouse stomach at 10 to 20 uCi, iv after 30 mins by gamma counting; type: ADME, organism-based, CCRF S-180; details: in vivo, 0.5 h
Method in brief: (§1)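 Female Kunming mice with subcutaneous S180 tumors (5 × 10^6 cells into right front flank, no anesthesia), used 7–14 days after inoculation at 18–22 g. Tracer in saline (10–20 µCi, 100 µL) given by tail vein; mice killed at 5, 15, 30, 60 and 120 min. Tissues excised, blotted, weighed and gamma-counted with decay correction. Reported as %ID/g, mean ± SD, n = 4.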

Stomach [2] = test: Biodistribution in mouse S180 cells xenografted Kunming mouse stomach at 10 to 20 uCi, iv after 120 mins by gamma counting; type: ADME, organism-based, CCRF S-180; details: in vivo, 2 h; method in brief: as §1
Brain [3] = test: Biodistribution in mouse S180 cells xenografted Kunming mouse brain at 10 to 20 uCi, iv after 60 mins by gamma counting; type: ADME, organism-based, CCRF S-180; details: in vivo, 1 h
Lung [4] = test: Biodistribution in mouse S180 cells xenografted Kunming mouse lung at 10 to 20 uCi, iv after 5 mins by gamma counting; type: ADME, organism-based, CCRF S-180; details: in vivo
Kidney = test: Biodistribution in mouse S180 cells xenografted Kunming mouse kidney at 10 to 20 uCi, iv after 30 mins by gamma counting; type: ADME, organism-based, CCRF S-180; details: in vivo, 0.5 h
Heart = test: Biodistribution in mouse S180 cells xenografted Kunming mouse heart at 10 to 20 uCi, iv after 60 mins by gamma counting; type: ADME, organism-based, CCRF S-180; details: in vivo, 1 h
Brain [5] = test: Biodistribution in mouse S180 cells xenografted Kunming mouse brain at 10 to 20 uCi, iv after 5 mins by gamma counting; type: ADME, organism-based, CCRF S-180; details: in vivo
[6] = Ratio of drug uptake in tumor to blood of mouse S180 cells xenografted Kunming mouse at 10 to 20 uCi, iv after 30 mins by gamma counting; type: ADME, organism-based, CCRF S-180; details: tumour, 0.5 h
[7] = Ratio of drug uptake in tumor to blood of mouse S180 cells xenografted Kunming mouse at 10 to 20 uCi, iv after 5 mins by gamma counting; type: ADME, organism-based, CCRF S-180; details: tumour
Lung [8] = test: Biodistribution in mouse S180 cells xenografted Kunming mouse lung at 10 to 20 uCi, iv after 15 mins by gamma counting; type: ADME, organism-based, CCRF S-180; details: in vivo, 0.25 h
[9] = Ratio of drug uptake in tumor to brain of mouse S180 cells xenografted Kunming mouse at 10 to 20 uCi, iv after 5 mins by gamma counting; type: ADME, organism-based, CCRF S-180; details: in vivo
Blood [10] = test: Biodistribution in mouse S180 cells xenografted Kunming mouse blood at 10 to 20 uCi, iv after 60 mins by gamma counting; type: ADME, organism-based, CCRF S-180; details: in vivo, 1 h
Stomach [11] = test: Biodistribution in mouse S180 cells xenografted Kunming mouse stomach at 10 to 20 uCi, iv after 15 mins by gamma counting; type: ADME, organism-based, CCRF S-180; details: in vivo, 0.25 h; method in brief: as §1
Stomach [12] = test: Biodistribution in mouse S180 cells xenografted Kunming mouse stomach at 10 to 20 uCi, iv after 60 mins by gamma counting; type: ADME, organism-based, CCRF S-180; details: in vivo, 1 h; method in brief: as §1
[13] = Octanol-water partition coefficient, log P at pH 7.4 after 5 mins; type: physicochemical
Method in brief: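 Shake-flask partition using 2.5 mL n-octanol and 2.5 mL 0.01 M PBS pH 7.4, with 0.01 mL radioactive sample added. Mixed vigorously for 5 min at room temperature, then centrifuged. Radioactivity counted in 0.01 mL of each phase.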

Muscle tissue [14] = test: Biodistribution in mouse S180 cells xenografted Kunming mouse muscle at 10 to 20 uCi, iv after 30 mins by gamma counting; type: ADME, organism-based, CCRF S-180; details: in vivo, 0.5 h
Plasma = test: Metabolic stability in mouse plasma at 100 to 150 uCi after 3 hrs by HPLC analysis; type: ADME, cell-free
Method in brief: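 Radiotracer (100–150 µCi, 50 µL) incubated in 0.5 mL mouse plasma for 3 h. Plasma then mixed with 1 mL CH3CN and centrifuged 5 min at 13,200 rpm. Supernatant passed through a C18 Sep-Pak and analysed by HPLC.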

Blood [15] = test: Biodistribution in mouse S180 cells xenografted Kunming mouse blood at 10 to 20 uCi, iv after 15 mins by gamma counting; type: ADME, organism-based, CCRF S-180; details: in vivo, 0.25 h
[16] = Ratio of drug uptake in tumor to muscle of mouse S180 cells xenografted Kunming mouse at 10 to 20 uCi, iv after 60 mins by gamma counting; type: ADME, organism-based, CCRF S-180; details: in vivo, 1 h
Pancreas = test: Biodistribution in mouse S180 cells xenografted Kunming mouse pancreas at 10 to 20 uCi, iv after 60 mins by gamma counting; type: ADME, organism-based, CCRF S-180; details: in vivo, 1 h
Stomach [17] = test: Biodistribution in mouse S180 cells xenografted Kunming mouse stomach at 10 to 20 uCi, iv after 5 mins by gamma counting; type: ADME, organism-based, CCRF S-180; details: in vivo; method in brief: as §1
Muscle tissue [18] = test: Biodistribution in mouse S180 cells xenografted Kunming mouse muscle at 10 to 20 uCi, iv after 60 mins by gamma counting; type: ADME, organism-based, CCRF S-180; details: in vivo, 1 h
[19] = Ratio of drug uptake in tumor to muscle of mouse S180 cells xenografted Kunming mouse at 10 to 20 uCi, iv after 15 mins by gamma counting; type: ADME, organism-based, CCRF S-180; details: in vivo, 0.25 h
[20] = Biodistribution in mouse S180 cells xenografted Kunming mouse tumor at 10 to 20 uCi, iv after 120 mins by gamma counting; type: ADME, organism-based, Neoplasm, CCRF S-180; details: in vivo, 2 h

Drug uptake (Brain [3]) [% ID/g] | Drug uptake (Lung [4]) [% ID/g] | Drug uptake (Kidney) [% ID/g] | Drug uptake (Heart) [% ID/g] | Drug uptake (Brain [5]) [% ID/g] | Ratio [6] | Ratio [7] | Drug uptake (Lung [8]) [% ID/g] | Ratio [9] | Drug uptake (Blood [10]) [% ID/g] | Drug uptake (Muscle tissue [14]) [% ID/g] | Drug uptake (Blood [15]) [% ID/g] | Ratio [16] | Drug uptake (Pancreas) [% ID/g] | Drug uptake (Muscle tissue [18]) [% ID/g] | Ratio [19] | Drug uptake [20] [% ID/g] | Structure (SMILES) | also measured
0.19 | 8.33 | 7.4 | 1.08 | 1.03 | 1.09 | 0.72 | 5.44 | 2.21 | 0.95 | 1.17 | 2.25 | 2.19 | 0.67 | 0.62 | 1.16 | 0.49 | CCCc1nc2c(C)cc(C(=O)O)cc2n1CC[18F] | Drug uptake (Stomach [1]): 3.87 % ID/g; Drug uptake (Stomach [2]): 1.14 % ID/g; Drug uptake (Stomach [11]): 4.33 % ID/g; Drug uptake (Stomach [12]): 3.23 % ID/g; logD at 5 min [13]: -0.5; Stability (Plasma): Stable; Drug uptake (Stomach [17]): 5.52 % ID/g
0.94 | 16.8 | 2.38 | 3.14 | 0.99 | 1.02 | 0.31 | 9.82 | 2.1 | 2.51 | 2.69 | 3.3 | 1.23 | 0.03 | 2.37 | 0.75 | 2.15 | N[C@@H](Cc1ccc(OCC[18F])cc1)C(=O)O [FLORETYROSINE F18] | 
2.11 | 1.52 | 0.61 | 3.24 | 2.4 |  | 1.17 | 0.77 | 0.53 | 0.11 | 1.07 | 0.46 | 2.23 | 0.83 | 0.97 | 1.37 | 1.7 | OC[C@H]1O[C@@H](O)[C@H]([18F])[C@@H](O)[C@@H]1O [FLUDEOXYGLUCOSE-F18] | 
